A selection: hits, their analogues and other compounds. The true share with any hit is near 1.9%.
CHRM4 PAM: potentiates acetylcholine response at human M4 receptor | P08173 | CHO-K1 hM4/Gqi5, Fluo-8 calcium fluorescence, ACh EC20; 0% = ACh EC20, 100% = maximal ACh | activation, % at 3 µM | 360,000 compounds, 0.4% hits | AID 624126;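 active = activation above its plate's cutoff, the mean activation of sample wells plus 3 SD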
CHRM5 antagonist: antagonists of human muscarinic M5 receptor (CHRM5). P08912. CHO-hM5 cells, Fluo-8 calcium fluorescence, ACh EC80. inhibition, % at 3 µM. 360,000 compounds, 0.59% hits. AID 624040;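 active = inhibition above a per-plate cutoff, the mean of that plate's test compounds plus 3 SD, cut at about 27% in these data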;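 also: 0% = acetylcholine EC80 with DMSO and 100% = DMSO without agonist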
Target sequence (P08912 whole entry, looked up): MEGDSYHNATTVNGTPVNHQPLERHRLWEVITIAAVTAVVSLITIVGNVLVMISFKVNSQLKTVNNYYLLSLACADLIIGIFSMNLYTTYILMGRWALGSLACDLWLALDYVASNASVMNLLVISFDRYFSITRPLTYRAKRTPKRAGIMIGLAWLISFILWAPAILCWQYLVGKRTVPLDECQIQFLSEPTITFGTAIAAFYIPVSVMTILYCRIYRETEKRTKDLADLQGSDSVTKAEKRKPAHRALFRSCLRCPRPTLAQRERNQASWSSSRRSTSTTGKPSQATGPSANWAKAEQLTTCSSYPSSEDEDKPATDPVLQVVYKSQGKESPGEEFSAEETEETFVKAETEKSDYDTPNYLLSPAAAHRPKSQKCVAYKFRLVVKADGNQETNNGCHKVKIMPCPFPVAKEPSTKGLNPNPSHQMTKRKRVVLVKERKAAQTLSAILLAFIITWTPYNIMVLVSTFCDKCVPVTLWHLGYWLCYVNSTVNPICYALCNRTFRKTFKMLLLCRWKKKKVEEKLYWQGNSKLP
CHRM5 PAM: CHRM5 positive allosteric modulation; P08912; CHO-K1 hM5, Fluo-8 calcium, ACh EC20 PAM; 0% = ACh EC20, 100% = ACh EC100; activation, % at 3 µM; 360,000 compounds, 0.3% hits; AID 624038;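 active = activation above the run cutoff, the mean activation of all test compounds plus 3 SD, cut at about 18% in these data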
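system = human M5 receptor in CHO-K1 cells | reagent = EC20 acetylcholine as agonist stimulus | compound dosing = single-point, 3 µM nominal | incubation = Fluo-8 loading 80 min at 37 °C plus 30 min room temperature | detection = Fluo-8 calcium dye fluorescence, kinetic read | benchmarks = low control EC20 acetylcholine (0%), high control EC100 acetylcholine (100%)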
CHRM4 agonist: agonists of human muscarinic M4 receptor (CHRM4); 360,000 compounds, 0.14% hits; CHO-K1 hM4/Gqi5, Fluo-8 calcium fluorescence; vehicle 0%, full acetylcholine response 100%; activation, % at 3 µM; AID 624127;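 active = activation above the run mean over all test wells plus 3 SD, cut at about 32% in these data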;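 also: peak over basal fluorescence ratio per well then scaled between controls; 0% = DMSO wells and 100% = acetylcholine at EC100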
CHRM4 antagonist: blocks acetylcholine activation of human M4 receptor. CHO-hM4 cells, ACh EC80, Fluo-8 calcium fluorescence. 360,000 compounds, 0.73% hits. inhibition, % at 3 µM;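 active = inhibition above its plate's cutoff, the mean inhibition of sample wells plus 3 SD, cut at about 27% in these data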;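 also: 0% = acetylcholine EC80 with DMSO and 100% = DMSO without agonist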
CHRM5 agonist: agonists of human muscarinic M5 receptor (CHRM5) | P08912 | CHO-K1 hM5 cells, Fluo-8 calcium fluorescence; 0% DMSO wells, 100% maximal acetylcholine response | 360,000 compounds, 0.19% hits | activation, % at 3 µM;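 active = activation above the run's mean over test compounds plus 3 SD, cut at about 23% in these data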;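 also: signal is peak over basal fluorescence ratio across the kinetic read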
Active calls of the source: *.

SMILES	CHRM4 PAM	CHRM5 antagonist	CHRM5 PAM	CHRM4 agonist	CHRM4 antagonist	CHRM5 agonist
CC(/C=N/N1CCN(c2ccccn2)CC1)=C\c1ccccc1	-3	0	-2	1	11	-1
Cn1cnc([N+](=O)[O-])c1Sc1nc(N)nc2c1ncn2Cc1ccccc1	6	18	-4	1	-2	1
O=C(CN1CCCCC1)NC(=O)NC1CCCCC1	0	55*	-17	1	12	-5
c1ccc(C(Cc2nc(-c3ccncc3)no2)c2ccccc2)cc1	-11	31*	-16	1	18	0
CC(C)(C)NC(=O)C(c1ccccn1)N(C(=O)c1csnn1)C1CCCCC1 (stereo unspecified)	4	-8	9	1	2	0
CC(=O)N1c2ccccc2NC2=C(C(=O)CCC2)C1c1ccco1 (stereo unspecified)	19	11	21*	1	-9	8
CCN1CCN(C(=O)c2cc3c(OC)c(OC)c(OC)cc3[nH]2)CC1	-19	24	-6	0	61*	-3
COc1ccc(Nc2ncc(C(=O)N3CCC(C(N)=O)CC3)c3ccccc23)cc1	-6	10	5	0	5	-3
Cc1noc(C)c1S(=O)(=O)Nc1ccc2c(c1)CC(=O)N([C@H](C)CO)C[C@H](C)[C@H](CN(C)S(=O)(=O)c1ccc(F)cc1)O2	-14	4	7	1	59*	-7
Fc1ccc(-c2nc3ccc(Br)cn3c2Cc2ccccc2)cc1	2	-3	-5	-1	-10	-1
COc1ccc(C(=O)NCC(=O)OCC(=O)N2CCc3ccccc32)cc1	7	6	-2	1	-2	-3
O=C(c1ccc(-c2cc(Cl)ccc2Cl)o1)N1CCOCC1	10	-9	19*	1	-1	3
OC(c1ccccc1)(c1nc(-c2cc(F)cc(F)c2)cs1)C(F)(F)F (stereo unspecified)	-7	-7	-5	0	-9	0
COc1ccc(NC2CCCN(C(=O)c3cc4ncccn4n3)C2)cc1 (stereo unspecified)	4	-6	-7	1	0	-1
COc1cccc(COc2cc3ccccc3nc2C)c1	-2	31*	-16	9	24	3
CCN(CC)CCNC(=O)c1ccc(NC(=O)c2cccc(S(=O)(=O)Nc3ccc(C)cc3)c2)cc1	-20	52*	-19	1	43*	-11
CC(C)(C)C(=O)NC(=S)NNC(=O)c1ccc(Cl)cc1Cl	-44	36*	-33	139*	44*	98*
Nc1nnc(SCC(=O)Nc2cccnc2Cl)s1	23*	-1	-2	2	5	2
COCCCOc1cc(NCc2ccccc2)c2ncn(C(C)C)c2c1	12	1	7	0	-13	2
CC1(C(=O)Nc2cccc3ccccc23)CC1(Br)Br (stereo unspecified)	-45	31*	-29	10	16	-10
Cc1ccc(Nc2cc(C)nn2-c2nc(C)cc(=O)[nH]2)cc1	2	41*	-2	-2	59*	-6
Cc1cc(C(c2ccc(O)cc2)c2cc(C)c(O)cc2C)c(C)cc1O	-7	7	-1	30	8	37*
O=S(=O)(c1ccccc1)N1CCN(c2ccccc2)CC1	-1	-10	2	1	-10	0
O=C1c2ccccc2NC(c2ccccc2)N1Cc1ccccc1 (stereo unspecified)	-11	11	-2	9	6	-15
CCN(c1ccc(C)cc1C)S(=O)(=O)c1nnc(NC(=O)c2ccco2)s1	1	-5	0	6	-23	-3
SMILES	CHRM4 PAM	CHRM5 antagonist	CHRM5 PAM	CHRM4 agonist	CHRM4 antagonist	CHRM5 agonist
Cc1noc(C)c1S(=O)(=O)Nc1ccc2c(c1)C(=O)N([C@H](C)CO)C[C@H](C)[C@@H](CN(C)S(=O)(=O)c1ccc(F)cc1)O2	1	5	3	0	0	1
Cc1ccsc1C(=O)NNC(=O)CCN1CCN(c2ccccc2)CC1	23*	11	2	0	-13	1
Cc1ccc(NC(=O)OCCN2CCN(S(=O)(=O)c3ccc(C)cc3)CCC2=O)cc1	5	-4	0	7	-6	6
COc1ccc(N2CCN(C(=O)C(=O)c3cc(OC)c(OC)c(OC)c3)CC2)cc1	1	13	-7	5	-14	1
Cc1ccc2nc(CNC(=O)C3CCC(=O)N(Cc4ccccc4F)C3)cn2c1 (stereo unspecified)	1	-3	1	1	-4	-6
C[C@@H]1CN([C@@H](C)CO)C(=O)CCCn2nncc2CO[C@@H]1CN(C)C(=O)c1ccncc1	-5	7	-3	0	16	0
CCCCCCOc1ccc(/C(C)=N/NC2=NCCN2)cc1[N+](=O)[O-]	17	-6	6	5	5	-2
O=C(Nc1cccc2ccccc12)c1csc([C@@H]2C[C@H](O)[C@@H](CO)O2)n1	9	-1	-5	2	-31	-1
CC(C)CC1CCCCC1OC(=O)C[N+]1(C)CCCCC1 (stereo unspecified)	-20	97*	-16	1	87*	-11
CCC(CC)N1CCN(S(=O)(=O)c2ccc(OC)cc2)CC1	-1	-2	21*	0	-10	-7
CCCS(=O)(=O)NC(=O)C1(C)CCN(C(=O)c2ccc(F)c(Cl)c2)C1 (stereo unspecified)	0	6	-7	0	9	2
CC(=O)c1cccc(NC(=S)N2CCN(S(=O)(=O)c3ccccc3)CC2)c1	-6	4	-5	3	-3	-4
CCC(=O)N1CCC1(C)C(=O)Nc1ncc(C)s1 (stereo unspecified)	19*	10	0	1	-13	3
NCCCCCc1nnc(SCc2ccc(Cl)cc2Cl)o1	-23	43*	-19	9	50*	-7
Cc1cc(C)n(-c2ncc3c(n2)N(CCO)CCOC3=O)n1	-5	20	-11	7	4	-3
Cc1ccc(-c2nc(CS(=O)(=O)CC(=O)NC3CCCCCC3)c(C)o2)cc1	8	-12	17	0	-10	-2
O=C(NC1CCCC1)C(c1ccccc1)n1c(-c2cccc3ccccc23)nc2ccccc21 (stereo unspecified)	-15	-1	-18	-1	74*	-4
C(=N\n1cnnc1)/c1ccc(OCc2ccccc2)cc1	3	-6	-3	1	-7	-1
CC(=O)CC(C)(C)Nc1nc2ccc([N+](=O)[O-])cc2o1	7	-11	25*	1	-9	5

Screening results from PubChem.
